The sample as a whole holds a higher share of hits than the screen did.
GASC1 inh: inhibitors of GASC-1 (KDM4C) histone demethylase, primary screen, biochemical, single concentration HTS; GST-KDM4C 2-372, H3K9me3 peptide, LANCE TR-FRET; inhibition, % at 12.5 µM; actives 0.15% (n = 96,000); AID 720574, 2013;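 active = mean replicate inhibition above about 25%, with at least 55% of replicates also reaching it, limit read from the data, passing the limit was not always enough; inconclusive = only one of those two conditions met; inactive = neither condition met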
Target sequence (Q9H3R0 2-372 limits assumed): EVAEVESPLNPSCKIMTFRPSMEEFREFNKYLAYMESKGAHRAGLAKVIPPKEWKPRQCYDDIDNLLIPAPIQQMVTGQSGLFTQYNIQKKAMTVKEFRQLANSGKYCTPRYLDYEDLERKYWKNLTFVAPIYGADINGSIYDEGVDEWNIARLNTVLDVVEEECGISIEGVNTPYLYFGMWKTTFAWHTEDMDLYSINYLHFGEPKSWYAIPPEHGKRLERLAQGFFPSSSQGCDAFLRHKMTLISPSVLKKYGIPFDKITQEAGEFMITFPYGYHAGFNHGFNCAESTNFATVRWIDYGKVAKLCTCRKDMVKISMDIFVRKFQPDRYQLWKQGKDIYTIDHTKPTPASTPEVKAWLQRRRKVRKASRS
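reagent = H3K9me3 peptide substrate, Fe(II), 2-oxoglutarate | system = GST-tagged GASC-1 (JMJD2C) catalytic fragment, aa 2-372 | amount = enzyme final amount 10 nM | read-out = Fall in 671/618 emission ratio as inhibition | medium = HEPES buffer, pH 7.5, plus ascorbate | schedule = 30 min reaction, 60 min detection, RT | measured by = LANCE TR-FRET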
T cruzi growth-1: T. cruzi intracellular proliferation inhibitors, primary screen, cell-based, beta-gal Tulahuen parasites, NIH3T3 host, luminescence. actives 5.9% (n = 77,000). inhibition, % at 8.34 µM. AID 624255, 2012. T. cruzi beta-gal in NIH3T3, GalScreen luminescence, 90 h;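 active = mean inhibition above about 93%, with at least 55% of replicates each passing it, limit read from the data, passing the limit was not always enough; inconclusive = only one of those two conditions holds; inactive = neither condition holds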
IDH1 R132H inh: inhibitors of IDH1 R132H reductase, primary screen, biochemical, plate reader, single point; AID 624101, 2012; inhibition, % at 10 µM; actives 0.18% (n = 70,000); Isocitrate dehydrogenase [NADP] cytoplasmic (Homo sapiens), O75874; diaphorase/resazurin fluorescence, 60 min; in the data active = inhibition above about 34%; inconclusive = no clear call, values can overlap the other calls; inactive = below about 11%;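 note: 0% = DMSO and 100% = no enzyme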
T cruzi growth-2: T. cruzi intracellular proliferation inhibitors, confirmation, cell-based, NIH3T3 host, beta-gal parasite, luminescence, cherry-pick; shares compounds with T cruzi growth-1; T. cruzi beta-gal in NIH3T3, GalScreen luminescence, 90 h; inhibition, % at 8.35 µM; actives 72% (n = 5,600); AID 651739, 2012;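 active = mean replicate inhibition above about 95% and at least 55% of replicates individually reaching it, limit read from the data; inconclusive = only one of the two criteria is met; inactive = neither criterion is met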
T cruzi growth-3: inhibitors of intracellular T. cruzi replication, confirmation, NIH3T3 host cells, beta-gal parasites, cherry-pick, set 2; shares compounds with T cruzi growth-1; T. cruzi beta-gal in NIH3T3, GalScreen luminescence, 90 h; inhibition, % at 2.09 µM; actives 21% (n = 5,600); AID 651740, 2012;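 active = mean inhibition above about 95%, with at least 55% of replicates also reaching it, limit read from the data; inconclusive = meets just one of the two conditions; inactive = meets neither condition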;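 note: plate controls were neutral control median for no effect and positive control median for full effect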
3T3 cytotox: cytotoxicity in mouse NIH/3T3 fibroblasts, confirmation, cytotoxicity control for T. cruzi proliferation inhibitor project, cell-based, cherry-pick, single point; NIH/3T3 viability, CellTiter-Glo ATP luminescence, 90 h; actives 14% (n = 5,600); cytotoxicity (signal decrease), % at 8.35 µM; shares compounds with T cruzi growth-1;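 active = mean signal decrease across replicates above about 35% based on untreated-well scatter, with enough replicates individually passing, limit read from the data; inconclusive = no rule stated though some were filed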;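 note: 0% = median of neutral control wells and 100% = median of positive control wells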
NIH3T3 tox 2: NIH/3T3 fibroblast cytotoxicity, confirmation, cytotoxicity control, cell-based, cherry-pick, single point, set 2; shares compounds with T cruzi growth-1; NIH/3T3 viability, CellTiter-Glo ATP luminescence, 90 h; inhibition, % at 24.9 µM; actives 56% (n = 5,600); AID 651744, 2012;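 active = mean loss of cell viability signal at or above a set limit, and enough replicates individually reaching it; inconclusive = meets only the mean limit or only the replicate share; inactive = meets neither condition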;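 note: 0% = median of neutral control wells and 100% = median of positive control wells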
Starred values were filed as active, the others as inactive; ? = inconclusive; · = no result shown.

SMILES	GASC1 inh	T cruzi growth-1	IDH1 R132H inh	T cruzi growth-2	T cruzi growth-3	3T3 cytotox	NIH3T3 tox 2
Cc1ccc(S(=O)(=O)Nc2ccc3c(c2)CC(=O)N([C@H](C)CO)C[C@H](C)[C@H](CN(C)Cc2ccc4c(c2)OCO4)O3)cc1	-1	51	0	·	·	·	·
Cn1cnc(S(=O)(=O)N2CCCCN3[C@H](CO)[C@@H](c4ccc(-c5ccccc5)cc4)[C@@H]3C2)c1	-1	100*	·	65	-2	11	28*
O=S(=O)(c1cccc(Cl)c1)N1[C@@H]2CNC[C@H]1C2c1ccc(-c2cccc(F)c2)cc1 (some centres not stated)	-2	·	·	·	·	·	·
O=C(C[C@H]1CC[C@@H]2[C@H](COC[C@@H](O)CN2S(=O)(=O)c2ccc(F)cc2)O1)NCCN1CCCCC1	1	114*	·	16	-28	-10	-19
O=C(CN1CCOCC1)N1CCCCN2[C@H](CO)[C@H](c3ccc(/C=C/c4ccccc4)cc3)[C@@H]2C1	-2	106*	·	108*	86	40*	41*
CCC(=O)N1CCCCN2[C@@H](CO)[C@@H](c3ccc(C#Cc4ccccc4F)cc3)[C@@H]2C1	-1	113*	·	102*	65	10	103*
COCc1cn(CC[C@H]2CC[C@H](NC(=O)Nc3ccc(OC)cc3)[C@@H](CO)O2)nn1	2	-12	0	·	·	·	·
CO[C@@H]1CN(C)C(=O)c2cc(NS(=O)(=O)c3ccccc3)ccc2OC[C@H](C)N(Cc2cccnc2)C[C@@H]1C	-1	24	0	·	·	·	·
COc1ccc(C#Cc2ccc3c(c2)O[C@@H](CN(C)C)[C@@H](C)CN([C@@H](C)CO)S3(=O)=O)cc1	-1	51	-1	·	·	·	·
O=C(C[C@@H]1C=C[C@H](NC(=O)C2CCOCC2)[C@H](CO)O1)Nc1nccs1	2	·	·	·	·	·	·
C[C@H]1CN([C@@H](C)CO)C(=O)c2cccc(NC(=O)c3ccc(-c4nccs4)cc3)c2O[C@H]1CN(C)Cc1ccc(Oc2ccccc2)cc1	-1	1	2	·	·	·	·
C[C@H](CO)N1C[C@H](C)[C@@H](CN(C)S(=O)(=O)c2ccc(F)cc2)Oc2ccc(NS(=O)(=O)c3ccc(Cl)cc3)cc2C1=O	1	6	·	·	·	·	·
C[C@H](CO)N1C[C@H](C)[C@H](CN(C)Cc2ccc3c(c2)OCO3)Oc2c(NC(=O)c3ccncc3)cccc2C1=O	0	97*	1	85	78	3	16
O=[N+]([O-])c1ccc(S(=O)(=O)NCCN2CCOCC2)cc1	·	·	0	·	·	·	·
C[C@@H]1CN([C@H](C)CO)S(=O)(=O)c2ccc(C#CCN(C)C)cc2O[C@@H]1CN(C)Cc1ccccn1	5	75	0	·	·	·	·
OC[C@@H]1[C@@H](c2ccc(C#Cc3ccccc3F)cc2)[C@@H]2CN(Cc3cncnc3)CCCCN12	1	83	·	·	·	·	·
Cc1ccc(S(=O)(=O)Nc2ccc3c(c2)C(=O)N([C@H](C)CO)C[C@H](C)[C@@H](CN(C)C(=O)Nc2cccc4ccccc24)OCCCC[C@H](C)O3)cc1	-1	99*	·	110*	105*	-28	-9
COc1cccc(-c2ccc3c(c2)O[C@H](CN(C)C(=O)C2CC2)[C@H](C)CN([C@@H](C)CO)S3(=O)=O)c1	-2	102*	·	82	43	18	68*
COc1ccc(CNC(=O)C[C@H]2C[C@@H]3c4cc(NC(=O)C5CCC5)ccc4O[C@@H]3[C@H](CO)O2)cc1	3	165*	0	11	9	2	-6
C[C@H]1CN([C@@H](C)CO)S(=O)(=O)c2ccc(-c3ccccc3F)cc2O[C@H]1CN(C)Cc1cccnc1	-3	95*	?	99*	84	67*	49*
CN(C)C(=O)c1ccc(-c2ccc3c(c2)[C@H]2[C@H](CCN2C(=O)c2ccccc2F)[C@@H](CO)N3)cc1	-2	53	·	·	·	·	·
CCc1cnc(N2[C@H](C#N)[C@@H](c3ccc(-c4cccc(F)c4)cc3)[C@H]2CO)s1	1	109*	·	110*	81	27	37
C[C@H]1CN([C@@H](C)CO)C(=O)c2c(c3ccccc3n2C)-c2ccccc2CO[C@H]1CN(C)Cc1cccnc1	3	?	7	88	27	37*	63*
COc1ccc(N(C(C)C(=O)Nc2ccc(Cl)cc2)S(C)(=O)=O)cc1 (configuration not stated)	·	·	21	·	·	·	·
C[C@H](CO)N1C[C@H](C)[C@H](CN(C)S(=O)(=O)c2cccs2)Oc2ccc(NC(=O)Nc3ccc(F)cc3)cc2CC1=O	0	24	1	·	·	·	·
SMILES	GASC1 inh	T cruzi growth-1	IDH1 R132H inh	T cruzi growth-2	T cruzi growth-3	3T3 cytotox	NIH3T3 tox 2
C[C@@H]1CN([C@@H](C)CO)C(=O)c2cc(NC(=O)Nc3ccc(F)cc3)ccc2O[C@@H](C)CCCCO[C@H]1CN(C)CC1CCCCC1	-1	115*	4	92	78	9	104*
C[C@H]1CN([C@@H](C)CO)S(=O)(=O)c2ccc(-c3cccc(F)c3)cc2O[C@H]1CN(C)C(=O)c1cccc(F)c1	-2	53	-3	·	·	·	·
CCC(=O)NC[C@H]1N[C@H](CO)[C@@H]1c1ccc(-c2ccccc2F)cc1	-1	·	·	·	·	·	·
COc1ccc([N+](=O)[O-])cc1NC(=O)C(C)N(c1ccc(Cl)cc1)S(C)(=O)=O (configuration not stated)	·	·	0	·	·	·	·
COc1ccc(-c2ccc3c(c2)[C@@H]2[C@@H](CCN2C(=O)NC(C)C)[C@H](CO)N3C)cc1	2	29	·	·	·	·	·
C[C@@H]1CCCCO[C@@H](CN(C)Cc2ccccc2)[C@@H](C)CN([C@@H](C)CO)C(=O)c2cc(NS(=O)(=O)c3ccc(Cl)cc3)ccc2O1	-1	?	·	95*	108*	6	104*
N#C[C@H]1[C@H](c2ccc(C#Cc3ccc(F)cc3)cc2)[C@H](CO)N1C(=O)Cc1ccncc1	-5	?	·	89	87	-24	?
CO[C@H]1CN(C)C(=O)c2cc(NS(C)(=O)=O)ccc2OC[C@H](C)N(Cc2cncnc2)C[C@H]1C	-2	49	0	·	·	·	·

Screening data: PubChem BioAssay, Broad Institute
